# In ChEMBL document CHEMBL4385611, “Difluoromethylene at the γ-Lactam α-Position Improves 11-Deoxy-8-aza-PGE1 Series EP4 Receptor Binding and Activity: 11-Deoxy-10,10-difluoro-8-aza-PGE1 Analog (KMN-159) as a Potent EP4 Agonist” (J Med Chem, 2019):
# Tests used:
# [1] = Half-life in human blood at 1 uM by HPLC-MS/MS analysis; type: ADME, tissue-based
# [2] = molecular target: Cytochrome P450 2D6 (Homo sapiens, UniProt P10635); experiment: Inhibition of CYP2D6 in human liver microsomes using dextromethorphan as substrate at 10 uM after 10 mins by HPLC-MS/MS analysis; type: ADME
# [3] = molecular target: T1, Prostaglandin E2 receptor EP2 subtype (Homo sapiens, UniProt P43116); experiment: Agonist activity at human EP2 receptor expressed in HEK293T/17 cells assessed as increase in GalphaS-mediated CREB activation measured after 6 to 24 hrs by SEAP reporter gene-based chemiluminescence assay; type: functional, cell-based
# [4] = Aqueous solubility of the compound in pH 7.4 phosphate-buffered saline at 200 uM after 24 hrs by shake-flask method; type: physicochemical
# [5] = Mutagenicity in Salmonella typhimurium TA98 after 96 hrs in presence of rat liver S9 fraction by Ames test; type: toxicity, subcellular; details: salmonella enterica subsp. enterica serovar typhimurium, s9, 96 h
# [6] = molecular target: T2, Prostaglandin E2 receptor EP4 subtype (Homo sapiens, UniProt P35408); experiment: Displacement of [3H]PGE2 from human recombinant EP4 receptor expressed in HEK293 cell membranes after 120 mins by liquid scintillation counting method
# [7] = Apparent permeability across apical to basolateral side in human Caco2 cells assessed as drug recovery at 5 uM after 120 mins by LC-MS/MS analysis; type: ADME, cell-based; details: Caco-2, read-out: Drug recovery
# [8] = Efflux ratio of apparent permeability from basolateral to apical side over apical to basolateral side in human Caco2 cells at 5 uM after 120 mins by LC-MS/MS analysis; type: ADME, cell-based; details: Caco-2
# [9] = Apparent permeability across apical to basolateral side in human Caco2 cells at 5 uM after 120 mins by LC-MS/MS analysis; type: ADME, cell-based; details: Caco-2
# [10] = Protein binding in human plasma at 10 uM after 4 hrs by HPLC-MS/MS-based equilibrium dialysis method; type: ADME, cell-free; details: read-out: PPB (converted)
# [11] = Apparent permeability across basolateral to apical side in human Caco2 cells at 5 uM after 120 mins by LC-MS/MS analysis; type: ADME, cell-based; details: Caco-2
# [12] = Intrinsic clearance in human liver microsomes at 0.1 uM by HPLC-MS/MS analysis; type: ADME, Microsome; details: read-out: CLH
# [13] = Genotoxicity in Salmonella typhimurium TA98 at 0.6 to 100 uM after 96 hrs by photometry analysis; type: toxicity; details: salmonella enterica subsp. enterica serovar typhimurium
# [14] = Apparent permeability across basolateral to apical side in human Caco2 cells assessed as drug recovery at 5 uM after 120 mins by LC-MS/MS analysis; type: ADME, cell-based; details: Caco-2, read-out: Drug recovery
# [15] = molecular target: T3, Prostaglandin E2 receptor EP3 subtype (Homo sapiens, UniProt P43115); experiment: Displacement of [3H]PGE2 from human recombinant EP3 receptor expressed in HEK293 cell membranes after 120 mins by liquid scintillation counting method
# T3 sequence (P43115 whole entry): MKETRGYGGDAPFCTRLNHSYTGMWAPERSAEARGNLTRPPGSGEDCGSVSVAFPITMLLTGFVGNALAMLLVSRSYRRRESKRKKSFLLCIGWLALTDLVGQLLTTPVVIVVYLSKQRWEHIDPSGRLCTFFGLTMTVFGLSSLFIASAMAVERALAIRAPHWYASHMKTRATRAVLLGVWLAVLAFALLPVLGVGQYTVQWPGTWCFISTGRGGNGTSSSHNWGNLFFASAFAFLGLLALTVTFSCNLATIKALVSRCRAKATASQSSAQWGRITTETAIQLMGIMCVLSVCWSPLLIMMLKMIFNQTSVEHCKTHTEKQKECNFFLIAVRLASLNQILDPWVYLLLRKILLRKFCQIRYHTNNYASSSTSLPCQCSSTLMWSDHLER
# [16] = species: Homo sapiens; experiment: Selectivity ratio of Ki for displacement of [3H]PGE2 from human recombinant EP2 receptor expressed in HEK293 cell membranes to Ki for displacement of [3H]PGE2 from human recombinant EP4 receptor expressed in HEK293 cell membranes
# [17] = system: CHO-K1; experiment: Clastogenic activity in CHOK1 cells after 4 hrs in presence of S9 fraction by micronucleus assay; type: toxicity, cell-based, Cricetulus griseus; details: chinese hamster, s9, 4 h
# [18] = Mutagenicity in Salmonella typhimurium TA100 after 96 hrs in presence of rat liver S9 fraction by Ames test; type: toxicity, subcellular; details: salmonella enterica subsp. enterica serovar typhimurium, s9, 96 h
# [19] = Genotoxicity in Salmonella typhimurium TA100 at 0.6 to 100 uM after 96 hrs by photometry analysis; type: toxicity; details: salmonella enterica subsp. enterica serovar typhimurium
# [20] = molecular target: T1, Prostaglandin E2 receptor EP2 subtype; experiment: Agonist activity at human EP2 receptor expressed in HEK293T/17 cells assessed as increase in intracellular cAMP level at 10 uM incubated for 30 mins by ELISA relative to control; type: functional, cell-based
# [21] = molecular target: T4, Cytochrome P450 2C8 (Homo sapiens, UniProt P10632); experiment: Inhibition of CYP2C8 in human liver microsomes using paclitaxel as substrate at 10 uM after 10 mins by HPLC-MS/MS analysis; type: ADME
# T4 sequence (P10632 whole entry): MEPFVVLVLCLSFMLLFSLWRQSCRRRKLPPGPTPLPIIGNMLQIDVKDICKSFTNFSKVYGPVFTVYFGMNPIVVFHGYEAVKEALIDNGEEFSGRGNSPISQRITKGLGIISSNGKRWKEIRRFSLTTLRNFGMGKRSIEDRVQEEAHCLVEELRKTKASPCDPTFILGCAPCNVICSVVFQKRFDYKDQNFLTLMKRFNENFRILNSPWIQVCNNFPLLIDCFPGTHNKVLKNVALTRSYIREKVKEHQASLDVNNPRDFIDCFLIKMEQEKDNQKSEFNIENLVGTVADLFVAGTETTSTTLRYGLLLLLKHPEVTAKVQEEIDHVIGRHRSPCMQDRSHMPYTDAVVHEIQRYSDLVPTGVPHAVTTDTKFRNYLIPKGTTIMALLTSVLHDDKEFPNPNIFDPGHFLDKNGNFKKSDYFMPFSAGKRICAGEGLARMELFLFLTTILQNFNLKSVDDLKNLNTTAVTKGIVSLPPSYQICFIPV
# [22] = molecular target: T2, Prostaglandin E2 receptor EP4 subtype; experiment: Agonist activity at human EP4 receptor expressed in HEK293T/17 cells assessed as increase in GalphaS-mediated CREB activation measured after 6 to 24 hrs by SEAP reporter gene-based chemiluminescence assay; type: functional, cell-based
# [23] = Mutagenicity in Salmonella typhimurium TA1535 after 96 hrs in absence of rat liver S9 fraction by Ames test; type: toxicity; details: salmonella enterica subsp. enterica serovar typhimurium, s9, 96 h
# [24] = system: CHO-K1; experiment: Clastogenic activity in CHOK1 cells after 4 hrs in absence of S9 fraction by micronucleus assay; type: toxicity, cell-based, Cricetulus griseus; details: chinese hamster, cho-k1, 4 h
# [25] = Intrinsic clearance in human hepatocytes at 0.1 uM by HPLC-MS/MS analysis; type: ADME, cell-based, Hepatocyte
# [26] = Chemical stability in PBS buffer at pH 7.4 assessed as compound recovery at 4 degC; type: physicochemical
# How it was run: (§1)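 Compound solution in PBS, pH 7.4, held at 4 °C, tested as plain aqueous solution and after autoclaving. A separate sample was exposed to Co-60 gamma irradiation. Read-out is percent of compound recovered.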
# [27] = Apparent permeability across basolateral to apical side in MDCK-MDR1 cells assessed as drug recovery; type: ADME, cell-based, Canis lupus familiaris; details: dog, read-out: Drug recovery
# [28] = Chemical stability of the compound assessed as drug recovery under Co-60 gamma irradiation condition; type: physicochemical; how it was run: as §1
# [29] = Efflux ratio of apparent permeability across basolateral to apical over apical to basolateral side in MDCK-MDR1 cells; type: ADME, cell-based, Canis lupus familiaris; details: dog
# T1 sequence (P43116 whole entry): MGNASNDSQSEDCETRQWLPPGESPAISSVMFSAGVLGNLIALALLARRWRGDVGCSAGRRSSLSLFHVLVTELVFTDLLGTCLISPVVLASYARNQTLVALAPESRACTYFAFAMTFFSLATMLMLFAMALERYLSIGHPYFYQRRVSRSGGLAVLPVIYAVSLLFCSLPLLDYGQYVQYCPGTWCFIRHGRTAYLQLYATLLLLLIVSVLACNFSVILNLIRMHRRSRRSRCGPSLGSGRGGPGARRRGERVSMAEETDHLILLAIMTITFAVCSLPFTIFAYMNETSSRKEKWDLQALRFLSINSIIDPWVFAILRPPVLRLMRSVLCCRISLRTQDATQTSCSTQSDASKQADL
# T2 sequence (P35408 whole entry): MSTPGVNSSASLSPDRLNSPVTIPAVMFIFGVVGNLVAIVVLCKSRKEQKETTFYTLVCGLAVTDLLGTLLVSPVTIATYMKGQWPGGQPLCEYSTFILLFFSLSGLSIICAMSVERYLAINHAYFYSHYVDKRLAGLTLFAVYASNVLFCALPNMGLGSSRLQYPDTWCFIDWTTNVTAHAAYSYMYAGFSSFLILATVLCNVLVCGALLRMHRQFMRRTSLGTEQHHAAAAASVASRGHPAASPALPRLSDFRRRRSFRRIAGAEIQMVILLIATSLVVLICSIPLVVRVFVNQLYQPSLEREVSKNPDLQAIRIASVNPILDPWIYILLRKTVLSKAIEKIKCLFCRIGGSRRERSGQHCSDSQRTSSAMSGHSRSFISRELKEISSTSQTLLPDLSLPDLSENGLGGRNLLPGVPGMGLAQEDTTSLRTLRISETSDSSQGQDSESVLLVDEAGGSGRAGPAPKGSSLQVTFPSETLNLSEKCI
# Chain of Cytochrome P450 2D6 (P10635 whole entry): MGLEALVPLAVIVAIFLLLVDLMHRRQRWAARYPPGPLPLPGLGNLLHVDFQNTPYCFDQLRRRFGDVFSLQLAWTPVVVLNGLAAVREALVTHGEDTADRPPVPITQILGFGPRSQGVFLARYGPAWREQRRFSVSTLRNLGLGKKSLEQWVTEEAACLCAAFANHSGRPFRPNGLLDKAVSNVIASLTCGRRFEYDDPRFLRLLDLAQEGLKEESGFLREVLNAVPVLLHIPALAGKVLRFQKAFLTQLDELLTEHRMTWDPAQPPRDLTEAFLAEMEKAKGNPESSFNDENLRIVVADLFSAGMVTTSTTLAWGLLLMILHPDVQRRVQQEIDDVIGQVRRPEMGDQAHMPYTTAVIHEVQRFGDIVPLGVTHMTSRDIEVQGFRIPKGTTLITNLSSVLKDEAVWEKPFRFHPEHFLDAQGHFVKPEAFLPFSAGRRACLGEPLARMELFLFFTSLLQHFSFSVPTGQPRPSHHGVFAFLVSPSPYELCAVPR
half-life at 1 µM [1] [h],inhibition (INH) [2],EC50 [3] [nM],"solubility thermodynamic at 24 h, 200 µM [4] [µM]",Ki [6] [nM],"recovery at 2 h, 5 µM [7] [%]","efflux ratio at 2 h, 5 µM [8]","Papp A→B at 2 h, 5 µM [9] [×10⁻⁶ cm/s]","fraction unbound at 4 h, 10 µM [10]","Papp B→A at 2 h, 5 µM [11] [×10⁻⁶ cm/s]",microsomal CLint at 0.1 µM [12] [µL/min/mg],"recovery at 2 h, 5 µM [14] [%]",Ki [15] [nM],Activity [20] [%],Structure (SMILES),Activity [5],Activity [13],Ratio Ki [16],Activity [17],Activity [18],Activity [19],other results
> 2,Not Active,> 10000,192,2.35,103,1.6,6.38,0.558,10.1,< 116,97,880,< 50,CCC#CC[C@H](C)[C@H](O)/C=C/[C@H]1CCC(=O)N1CCCCCCC(=O)O,Non-Toxic,Non-Toxic,> 5000,Non-Toxic,Non-Toxic,Non-Toxic,inhibition (INH) [21]: Not Active; EC50 [22]: 0.476 nM; Activity [23]: Non-Toxic; Activity [24]: Non-Toxic; CLH [25]: < 8.2 µL/min/10^6 cells
> 2,Not Active,7360,197,0.378,94,1.5,9.93,0.416,14.5,< 116,93,258,< 50,CCC#CC[C@H](C)[C@H](O)/C=C/[C@H]1CC(F)(F)C(=O)N1CCCCCCC(=O)O,Non-Toxic,Non-Toxic,> 5000,Non-Toxic,Non-Toxic,Non-Toxic,Drug recovery [26]: 100%; recovery [27]: 93%; Drug recovery [28]: 95%; efflux ratio [29]: 20; inhibition (INH) [21]: Not Active; EC50 [22]: 0.088 nM; Activity [23]: Non-Toxic; Activity [24]: Non-Toxic; CLH [25]: < 8.2 µL/min/10^6 cells
